These results are taken from ChEMBL document CHEMBL2203121, “DNA cleavage induced by antitumor antibiotic leinamycin and its biological consequences” (Bioorg Med Chem, 2012).

What is called IC50 is the midpoint of a concentration-inhibition curve.

In brackets after ≈: the same amount, converted by molar mass. Activity calls are given as the source filed them. The rule behind the calls is not given here.

Assay [1] concerns Nucleic Acid. Nature of the assay: Inhibition of Leinamycin-induced strand breaks in 32P-labeled 25-bp oligomer duplex Sp25 DNA after 24 hrs by PAGE analysis without hot piperidine treatment. The class given is nucleic-acid assay. The procedure, abridged: (§1)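 5'-32P-end-labeled Sp25 duplex (100 fmol) exposed at 37°C for 24 h to leinamycin, Fe(II)-bleomycin or 1 mM MMS with rising methoxyamine levels in 20 mM Tris–HCl pH 7.6, 20 mM NaCl, 1 mM DTT; unreacted drug removed by Sephadex G-10; no piperidine step; denaturing 16% urea–acrylamide gel, PhosphorImager scan.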

Assay [2] concerns Nucleic Acid. Nature of the assay: Inhibition of Leinamycin-induced strand breaks in 32P-labeled 25-bp oligomer duplex Sp25 DNA at 1mM by PAGE analysis followed by hot piperidine treatment. It counts as nucleic-acid assay. The procedure, abridged:
(§2)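 5'-32P-end-labeled duplex Sp25 (100 fmol), gel-purified, incubated at 37°C for 24 h with leinamycin, Fe(II)-bleomycin or 1 mM MMS plus increasing methoxyamine in 20 mM Tris–HCl pH 7.6, 20 mM NaCl, 1 mM DTT; drug removed on Sephadex G-10; then 1 M piperidine, 90°C, 30 min; 16% urea–acrylamide gel, PhosphorImager quantification.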

The test system of assay [3] is Nucleic Acid. Kind of assay: Inhibition of methylmethanesulfonate-induced strand breaks in 32P-labeled 25-bp oligomer duplex Sp25 DNA at 1 mM after 24 hrs by PAGE analysis followed by hot piperidine treatment. The class given is nucleic-acid assay. The procedure, abridged:
as §2

The nature of assay [4]: Potentiation of leinamycin-induced cytotoxicity in human MiaPaCa cells by MTT assay. The class given is functional. The procedure, abridged:
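MiaPaCa cells grown in RPMI1640 with 10% FCS, exposed to methoxyamine (up to 25 mM), leinamycin or both; viability by MTT reduction, formazan solubilized and read at 595 nm; triplicate determinations, bars ±SE.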
(In general: Tetrazolium assays rely on reduction of a dye to a coloured formazan, in cell work by metabolically active cells.)

In assay [5] the test system is Nucleic Acid. Nature of the assay: Inhibition of leinamycin-induced strand breaks in 32P-labeled 25-bp oligomer duplex Sp25 DNA at 1mM after 24 hrs by PAGE analysis without hot piperidine treatment. It counts as nucleic-acid assay. The procedure, abridged: as §1
In assay [6] the test system is Nucleic Acid. Nature of the assay: Inhibition of bleomycin-induced strand breaks in 32P-labeled 25-bp oligomer duplex Sp25 DNA at 1 mM after 24 hrs by PAGE analysis followed by hot piperidine treatment. The class given is nucleic-acid assay. In a few lines: as §2
In assay [7] the test system is Nucleic Acid. Kind of assay: Inhibition of methyl methanesulfonate-induced strand breaks in 32P-labeled 25-bp oligomer duplex Sp25 DNA at 1 mM by PAGE analysis without hot piperidine treatment. The class given is nucleic-acid assay. In a few lines: as §1
Assay [8] has as its system Nucleic Acid. Nature of the assay: Inhibition of bleomycin-induced strand breaks in 32P-labeled 25-bp oligomer duplex Sp25 DNA at 1 mM by PAGE analysis without hot piperidine treatment. It counts as nucleic-acid assay. The procedure, abridged: as §1
Assay [9] deals with Nucleic Acid. Kind of assay: Inhibition of Leinamycin-induced strand breaks in 32P-labeled 25-bp oligomer duplex Sp25 DNA after 24 hrs by PAGE analysis followed by hot piperidine treatment. The class given is nucleic-acid assay. The procedure, abridged: as §2
Assay [10] is described as follows: Cytotoxicity against human MiaPaCa cells by MTT assay. The class given is functional, cell-based. Particulars: MIA PaCa-2. In a few lines: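 MiaPaCa cells in RPMI1640 with 10% FCS were exposed to leinamycin. Viability was read by MTT reduction to formazan, with absorbance of solubilised formazan at 595 nm. Survival was determined in triplicate with ±SE.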

Another assay has as its system Xrs-5. Kind of assay: Cytotoxicity against chinese hamster kU86-mutant Xrs-5 cells assessed as cell survival by clonogenic survival assay. It counts as functional, cell-based. Particulars: Cricetulus griseus. The procedure, abridged:
(§3)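 CHO lines from repair-proficient and repair-mutant backgrounds, grown in RPMI1640 with 10% FCS. Cells plated in triplicate at 400 cells/well and dosed 24 h later with a range of leinamycin concentrations. Colonies grew 14 days and were stained with 1% methylene blue in 50% ethanol. Dye was eluted in isopropanol with 0.4 M HCl and read at 595 nm for relative survival.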

The subject of assay [11] is CHO-AA8. Kind of assay: Ratio for chinese hamster AA8 cells to chinese hamster BER-mutant EM9 cells. The class given is functional, Cricetulus griseus.
Assay [12] can be described thus: Cytotoxicity against human MiaPaCa cells assessed as potentiation of methoxyamine-mediated cytotoxicity by MTT assay. It counts as functional, cell-based. Particulars: MIA PaCa-2. In a few lines: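 MiaPaCa cells in RPMI1640 with 10% FCS were given leinamycin alone or combined with methoxyamine, a BER inhibitor, tested alone up to 25 mM. Survival was measured by MTT, reading solubilised formazan at 595 nm, in triplicate with ±SE.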

Assay [13] is described as follows: Cytotoxicity against chinese hamster NER-mutant UV5 cells assessed as cell survival by clonogenic survival assay. It counts as functional, cell-based. The conditions noted are these: Cricetulus griseus. In a few lines:
as §3

A further assay is filed under the species Cricetulus griseus. Nature of the assay: Cytotoxicity against chinese hamster BER-mutant EM9 cells assessed as cell survival by clonogenic survival assay. It counts as functional, cell-based. In a few lines:
as §3

The nature of assay [14]: Cytotoxicity against chinese hamster NER-mutant UV41 cells assessed as cell survival by clonogenic survival assay. It counts as functional, cell-based. The conditions noted are these: Cricetulus griseus. In a few lines: as §3
The test system of assay [15] is Nucleic Acid. Kind of assay: Induction of DNA cleavage in 32P-labeled oligomer duplex Sp25 DNA after 8 hrs by PAGE analysis with hot piperidine treatment. The class given is nucleic-acid assay. In a few lines: (§4)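 5'-32P-end-labelled, gel-purified Sp25 duplex (100 fmol) was incubated with leinamycin at 37°C in 20 mM Tris-HCl pH 7.6, 20 mM NaCl, 1 mM DTT. Drug was removed on a G-10 column, then DNA was heated 30 min in 1 M piperidine. Products were run on 16% urea-PAGE and quantified by phosphorimaging.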

Assay [16] has as its system Nucleic Acid. Kind of assay: Induction of DNA cleavage in 32P-labeled oligomer duplex Sp25 DNA at 2 ug/ml to 100 ug/ml after 24 hrs by PAGE analysis followed by hot piperidine treatment. It counts as nucleic-acid assay. The procedure, abridged: as §4
Assay [17] concerns CHO-AA8. Kind of assay: Cytotoxicity against chinese hamster AA8 cells assessed as cell survival by clonogenic survival assay. It counts as functional, cell-based. Particulars: Cricetulus griseus. The procedure, abridged:
as §3

Assay [18] concerns Nucleic Acid. Kind of assay: Induction of DNA cleavage in 32P-labeled oligomer duplex Sp25 DNA up to 24 hrs by PAGE analysis without hot piperidine treatment. The class given is nucleic-acid assay. In a few lines: (§5)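 5'-32P-end-labelled, gel-purified Sp25 duplex (100 fmol) was incubated with leinamycin at 37°C in 20 mM Tris-HCl pH 7.6, 20 mM NaCl, 1 mM DTT, with no piperidine step. Unreacted drug was removed on a G-10 column. Fragments were resolved on 16% urea-PAGE and quantified by phosphorimaging.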

Assay [19] can be described thus: Cytotoxicity against chinese hamster NER-mutant UV135 cells assessed as cell survival by clonogenic survival assay. The class given is functional, cell-based. The conditions noted are these: Cricetulus griseus. In a few lines: as §3
Assay [20] has as its system Nucleic Acid. Kind of assay: Induction of DNA cleavage in 32P-labeled oligomer duplex Sp25 DNA at 2 ug/ml to 100 ug/ml after 24 hrs by PAGE analysis without hot piperidine treatment. It counts as nucleic-acid assay. In a few lines:
as §5

Take `CON` [METHOXYAMINE]: the result in the assay on Nucleic Acid [1] and with Nucleic Acid [9] was Active. In addition, the result in the assay on Nucleic Acid [2], in the assay with Nucleic Acid [3], with Nucleic Acid [5], with Nucleic Acid [6], in the assay on Nucleic Acid [7] and with Nucleic Acid [8] was inactive. For the same compound, the “fold change (FC)” value in assay [4] was determined as 2.5.
Consider `C/C1=C\[C@@H](O)C(=O)/C=C/C=C\c2csc(n2)[C@@H](C)NC(=O)C[C@@]2(CC1)[S+]([O-])SC(=O)[C@]2(C)O` (some centres not stated) [LEINAMYCIN], for which the IC50 in assay [10] turned out to be 40 ng/mL (≈ 78.3 nM); in assay [12], 15 ng/mL; in assay [13], 3 ng/mL (≈ 5.87 nM); in [14], 3 ng/mL (≈ 5.87 nM); in the assay on CHO-AA8 [17], 10 ng/mL (≈ 19.6 nM); in assay [19], 2 ng/mL (≈ 3.92 nM). Also, the outcome in the assay with Xrs-5, in the assay filed under Cricetulus griseus, in the assay on Nucleic Acid [15] and with Nucleic Acid [18] was Active. In the assay on CHO-AA8 [11], the Ratio was more than 3. Further, the Activity entry in the assay with Nucleic Acid [16] and in the assay on Nucleic Acid [20] was “Dose-dependent effect” throughout.
